Laboratory results from article PMC3434103 (The Journal of General Physiology, 2012).
“Also recorded” adds a separate entry of the source. Ends that are not written are not given here.

Legend:
[1] = molecular target: recombinant WT mouse RyR2 (Mus musculus, UniProt E9Q401); assay: TAA block of EMD 41000-activated WT RyR2, single channel in planar bilayer; type: biochemical
WT mouse RyR2 = assay: TAA block of ryanodine-modified WT RyR2, single channel; type: biochemical; conditions: 60 mV; for rate of dissociation (koff), difference TBA vs TPeA: 200 µM TBA or 100 µM TPeA, 1 µM ryanodine-modified; for level of block: ryanodine-modified WT, 100 µM TPeA (200 µM TBA)
How it was run: (§1)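 Ryanodine-modified single channels were used: purified HEK293-expressed mouse RyR2 (WT or mutant) in PE bilayers, symmetrical KCl/HEPES pH 7.2, room temperature. TAA was added to […], with the holding potential at 60 mV. Data were filtered at 5 kHz and sampled at 20 kHz. Open and blocked lifetimes came from 50% threshold analysis of ≥2 min records, and blocking parameters were derived from them. Mean ± SEM, unpaired t tests.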

K^+ channels = conditions: quoted range, ref Faraldo-Gómez et al., 2007; cited from earlier work
KcsA = conditions: cytosolic cavity of KcsA; ref Faraldo-Gómez et al., 2007; cited from earlier work
I4861A RyR2 [2] = molecular target: T1, I4861A RyR2 (Mus musculus, UniProt E9Q401, I4860A/I4861A); assay: TPeA block of EMD 41000-activated I4861A RyR2; type: biochemical; conditions: 60 mV
T1 sequence (E9Q401 whole entry I4860A/I4861A): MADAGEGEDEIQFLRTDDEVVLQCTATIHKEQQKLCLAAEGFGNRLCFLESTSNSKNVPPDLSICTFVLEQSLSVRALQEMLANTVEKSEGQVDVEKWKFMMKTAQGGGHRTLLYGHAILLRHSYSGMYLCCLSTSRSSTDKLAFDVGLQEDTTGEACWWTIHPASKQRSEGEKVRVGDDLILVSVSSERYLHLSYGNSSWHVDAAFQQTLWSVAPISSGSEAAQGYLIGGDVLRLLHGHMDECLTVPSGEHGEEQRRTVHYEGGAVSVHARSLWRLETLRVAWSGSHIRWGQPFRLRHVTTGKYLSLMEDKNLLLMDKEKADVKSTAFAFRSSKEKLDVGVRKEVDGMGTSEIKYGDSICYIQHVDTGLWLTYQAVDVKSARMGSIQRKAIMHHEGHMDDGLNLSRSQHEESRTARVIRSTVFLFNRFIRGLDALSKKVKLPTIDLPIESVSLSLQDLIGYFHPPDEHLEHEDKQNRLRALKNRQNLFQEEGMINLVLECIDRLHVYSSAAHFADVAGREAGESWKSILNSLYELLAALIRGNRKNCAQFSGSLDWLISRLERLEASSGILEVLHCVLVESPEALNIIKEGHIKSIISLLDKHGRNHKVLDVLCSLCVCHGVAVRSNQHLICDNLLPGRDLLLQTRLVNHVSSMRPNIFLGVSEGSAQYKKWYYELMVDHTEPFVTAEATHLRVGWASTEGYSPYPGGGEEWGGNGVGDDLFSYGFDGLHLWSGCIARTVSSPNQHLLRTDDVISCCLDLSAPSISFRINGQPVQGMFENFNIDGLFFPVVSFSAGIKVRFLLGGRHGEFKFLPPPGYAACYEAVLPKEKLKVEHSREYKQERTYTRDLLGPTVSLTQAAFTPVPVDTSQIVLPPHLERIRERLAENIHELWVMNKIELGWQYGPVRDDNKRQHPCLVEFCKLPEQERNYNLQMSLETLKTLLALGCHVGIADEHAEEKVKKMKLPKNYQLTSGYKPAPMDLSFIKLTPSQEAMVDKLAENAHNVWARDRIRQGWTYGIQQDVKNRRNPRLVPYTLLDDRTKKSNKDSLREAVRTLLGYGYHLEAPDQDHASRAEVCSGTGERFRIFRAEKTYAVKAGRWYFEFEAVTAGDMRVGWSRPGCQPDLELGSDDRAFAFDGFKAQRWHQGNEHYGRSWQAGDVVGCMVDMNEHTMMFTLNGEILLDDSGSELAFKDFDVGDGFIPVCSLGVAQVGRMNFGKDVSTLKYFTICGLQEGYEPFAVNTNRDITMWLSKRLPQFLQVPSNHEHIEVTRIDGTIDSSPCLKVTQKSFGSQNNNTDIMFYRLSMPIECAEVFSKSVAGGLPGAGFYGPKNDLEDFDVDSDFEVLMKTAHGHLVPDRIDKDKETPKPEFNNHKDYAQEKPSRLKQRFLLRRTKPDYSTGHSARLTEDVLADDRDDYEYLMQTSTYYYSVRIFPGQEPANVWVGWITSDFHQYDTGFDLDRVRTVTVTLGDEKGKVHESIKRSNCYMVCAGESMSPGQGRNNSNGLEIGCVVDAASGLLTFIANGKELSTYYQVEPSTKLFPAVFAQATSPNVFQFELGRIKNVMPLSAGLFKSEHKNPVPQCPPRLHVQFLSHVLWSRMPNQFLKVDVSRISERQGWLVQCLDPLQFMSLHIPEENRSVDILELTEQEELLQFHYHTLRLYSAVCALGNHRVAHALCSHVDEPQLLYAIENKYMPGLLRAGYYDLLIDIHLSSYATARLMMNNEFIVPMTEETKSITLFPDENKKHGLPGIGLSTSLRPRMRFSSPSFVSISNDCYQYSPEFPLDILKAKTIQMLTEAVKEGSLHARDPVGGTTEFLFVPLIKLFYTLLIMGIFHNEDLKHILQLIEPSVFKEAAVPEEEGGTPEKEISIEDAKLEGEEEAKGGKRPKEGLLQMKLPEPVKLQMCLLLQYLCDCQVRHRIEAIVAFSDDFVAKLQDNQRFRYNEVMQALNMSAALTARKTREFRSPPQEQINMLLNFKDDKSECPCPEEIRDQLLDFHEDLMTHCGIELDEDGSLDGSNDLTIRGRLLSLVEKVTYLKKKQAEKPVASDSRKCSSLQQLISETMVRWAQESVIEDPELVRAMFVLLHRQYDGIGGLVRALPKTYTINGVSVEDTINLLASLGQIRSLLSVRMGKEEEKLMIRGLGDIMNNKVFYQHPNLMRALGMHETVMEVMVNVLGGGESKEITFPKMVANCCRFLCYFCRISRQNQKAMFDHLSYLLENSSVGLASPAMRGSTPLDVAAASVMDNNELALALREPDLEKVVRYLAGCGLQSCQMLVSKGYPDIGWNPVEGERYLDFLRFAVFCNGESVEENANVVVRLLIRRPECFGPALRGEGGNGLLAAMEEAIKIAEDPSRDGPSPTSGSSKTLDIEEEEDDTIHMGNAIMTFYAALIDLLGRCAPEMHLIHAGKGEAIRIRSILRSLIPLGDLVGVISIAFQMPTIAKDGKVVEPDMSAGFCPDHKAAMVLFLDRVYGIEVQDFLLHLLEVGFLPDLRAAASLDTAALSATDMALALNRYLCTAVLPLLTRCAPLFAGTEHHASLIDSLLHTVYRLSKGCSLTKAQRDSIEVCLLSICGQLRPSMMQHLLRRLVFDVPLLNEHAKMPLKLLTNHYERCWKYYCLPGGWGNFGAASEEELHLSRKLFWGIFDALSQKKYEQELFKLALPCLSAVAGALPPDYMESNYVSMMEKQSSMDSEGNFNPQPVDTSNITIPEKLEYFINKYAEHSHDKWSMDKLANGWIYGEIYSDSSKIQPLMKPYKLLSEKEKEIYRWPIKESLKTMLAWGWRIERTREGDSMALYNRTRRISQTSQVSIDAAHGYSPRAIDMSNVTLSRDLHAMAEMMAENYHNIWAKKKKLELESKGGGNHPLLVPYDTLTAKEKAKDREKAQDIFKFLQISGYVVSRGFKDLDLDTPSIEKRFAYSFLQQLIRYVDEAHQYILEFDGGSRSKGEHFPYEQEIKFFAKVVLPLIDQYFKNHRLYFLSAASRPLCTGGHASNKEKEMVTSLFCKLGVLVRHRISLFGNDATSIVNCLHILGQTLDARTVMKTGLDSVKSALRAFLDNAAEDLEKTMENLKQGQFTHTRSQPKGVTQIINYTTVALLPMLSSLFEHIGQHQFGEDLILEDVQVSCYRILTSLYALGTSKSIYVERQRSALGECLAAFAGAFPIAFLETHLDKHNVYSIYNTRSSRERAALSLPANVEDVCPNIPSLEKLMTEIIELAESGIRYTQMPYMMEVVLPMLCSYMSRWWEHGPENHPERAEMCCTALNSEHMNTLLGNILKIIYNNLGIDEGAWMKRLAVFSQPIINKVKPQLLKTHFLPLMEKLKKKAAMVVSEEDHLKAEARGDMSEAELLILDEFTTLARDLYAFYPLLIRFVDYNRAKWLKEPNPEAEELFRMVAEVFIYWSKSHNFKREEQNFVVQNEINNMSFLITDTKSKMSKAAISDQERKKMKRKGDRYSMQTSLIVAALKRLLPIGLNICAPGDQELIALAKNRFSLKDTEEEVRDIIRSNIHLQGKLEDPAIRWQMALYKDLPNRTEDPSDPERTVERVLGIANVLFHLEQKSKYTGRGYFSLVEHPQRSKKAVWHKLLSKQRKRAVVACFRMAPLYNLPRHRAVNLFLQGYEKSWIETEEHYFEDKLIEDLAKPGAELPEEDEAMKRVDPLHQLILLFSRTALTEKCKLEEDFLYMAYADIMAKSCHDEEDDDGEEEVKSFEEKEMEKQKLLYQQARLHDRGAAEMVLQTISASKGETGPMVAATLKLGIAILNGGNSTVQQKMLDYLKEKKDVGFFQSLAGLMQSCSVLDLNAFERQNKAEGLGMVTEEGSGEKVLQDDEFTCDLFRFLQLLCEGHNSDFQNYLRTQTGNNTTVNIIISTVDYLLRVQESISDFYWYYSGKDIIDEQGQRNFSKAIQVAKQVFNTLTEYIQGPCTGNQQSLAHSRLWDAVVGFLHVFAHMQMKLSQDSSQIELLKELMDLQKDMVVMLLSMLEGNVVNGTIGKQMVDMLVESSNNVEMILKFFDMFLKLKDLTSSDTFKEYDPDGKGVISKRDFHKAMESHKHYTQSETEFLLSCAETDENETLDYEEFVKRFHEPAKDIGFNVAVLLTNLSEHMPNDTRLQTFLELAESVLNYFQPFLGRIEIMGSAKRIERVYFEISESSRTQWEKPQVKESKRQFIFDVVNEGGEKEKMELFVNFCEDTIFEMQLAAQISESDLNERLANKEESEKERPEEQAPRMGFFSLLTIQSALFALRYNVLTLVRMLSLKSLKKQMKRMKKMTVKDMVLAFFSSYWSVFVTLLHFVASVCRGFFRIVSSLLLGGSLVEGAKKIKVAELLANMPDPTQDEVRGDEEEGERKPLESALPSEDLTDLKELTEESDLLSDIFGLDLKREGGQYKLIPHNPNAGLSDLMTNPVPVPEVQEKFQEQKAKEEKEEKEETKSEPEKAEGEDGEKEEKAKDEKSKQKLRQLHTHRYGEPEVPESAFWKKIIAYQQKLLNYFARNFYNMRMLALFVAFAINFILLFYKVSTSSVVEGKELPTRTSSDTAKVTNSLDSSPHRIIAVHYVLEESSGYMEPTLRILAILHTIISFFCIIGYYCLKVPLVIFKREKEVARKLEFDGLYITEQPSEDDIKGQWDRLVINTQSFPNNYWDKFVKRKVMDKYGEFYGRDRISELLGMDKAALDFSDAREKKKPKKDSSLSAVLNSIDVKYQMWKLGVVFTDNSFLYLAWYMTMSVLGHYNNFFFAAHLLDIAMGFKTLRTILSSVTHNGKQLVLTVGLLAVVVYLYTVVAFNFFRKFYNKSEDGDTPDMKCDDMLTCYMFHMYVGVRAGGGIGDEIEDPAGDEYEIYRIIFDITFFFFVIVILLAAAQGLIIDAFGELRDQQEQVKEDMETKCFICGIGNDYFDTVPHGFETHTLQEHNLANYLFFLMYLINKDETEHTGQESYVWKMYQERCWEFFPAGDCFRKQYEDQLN

I4862A RyR2 [3] = molecular target: T2, I4862A RyR2 (Mus musculus, UniProt E9Q401, I4861A); assay: TPeA block of EMD 41000-activated I4862A RyR2; type: biochemical; conditions: 60 mV
T2 sequence (E9Q401 whole entry I4861A): as the sequence (E9Q401 whole entry I4860A/I4861A) above, with A4860I counted along it

L4865A RyR2 [4] = molecular target: T3, L4865A RyR2 (Mus musculus, UniProt E9Q401, L4864A); assay: TPeA block of EMD 41000-activated L4865A RyR2; type: biochemical; conditions: 60 mV
T3 sequence (E9Q401 whole entry L4864A): as the sequence (E9Q401 whole entry I4860A/I4861A) above, with A4860I, A4861I, L4864A counted along it

I4861A RyR2 [5] = molecular target: T1, I4861A RyR2; assay: TPeA block of ryanodine-modified I4861A RyR2; type: biochemical; conditions: 100 µM TPeA, 60 mV
How it was run: as §1

I4862A RyR2 [6] = molecular target: T2, I4862A RyR2; assay: TPeA block of ryanodine-modified I4862A RyR2; type: biochemical; conditions: 100 µM TPeA, 60 mV
How it was run: as §1

L4865A RyR2 [7] = molecular target: T3, L4865A RyR2; assay: TPeA block of ryanodine-modified L4865A RyR2; type: biochemical; conditions: 100 µM TPeA, 60 mV
How it was run: as §1

I4867A RyR2 [8] = molecular target: T4, I4867A RyR2 (Mus musculus, UniProt E9Q401, I4866A); assay: TPeA block of ryanodine-modified I4867A RyR2; type: biochemical; conditions: 100 µM TPeA, 60 mV
T4 sequence (E9Q401 whole entry I4866A): as the sequence (E9Q401 whole entry I4860A/I4861A) above, with A4860I, A4861I, I4866A counted along it
How it was run: as §1

F4870A RyR2 [9] = molecular target: T5, F4870A RyR2 (Mus musculus, UniProt E9Q401, F4869A); assay: TPeA block of ryanodine-modified F4870A RyR2; type: biochemical; conditions: 100 µM TPeA, 60 mV
T5 sequence (E9Q401 whole entry F4869A): as the sequence (E9Q401 whole entry I4860A/I4861A) above, with A4860I, A4861I, F4869A counted along it
How it was run: as §1

RyR2 = assay: ShBP block of RyR2 in symmetrical 610 mM KCl; type: biochemical; conditions: for block at high K+ activity: preliminary, symmetrical 610 mM KCl plus up to 100 µM EMD 41000
[10] = molecular target: WT recombinant ryanodine-modified RyR2 channels (Mus musculus, UniProt E9Q401); assay: biochemical
I4861A RyR2 [11] = molecular target: T1, I4861A RyR2; assay: Ryanodine modification of I4861A RyR2; type: biochemical
How it was run: (§2)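 Mouse RyR2 (WT or TM10 alanine mutants) was expressed in HEK293 cells by Ca²⁺ phosphate transfection for 48 h, solubilized in CHAPS/phosphatidylcholine and purified on a 0–40% sucrose gradient. Single channels were incorporated into PE bilayers with the cytosolic side cis, in symmetrical KCl with 20 mM HEPES pH 7.2, at 22 ± 2°C. After 1 µM ryanodine, amplitudes were read at 60 mV. Mean ± SEM, n = 4–7, unpaired t test.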

I4862A RyR2 [12] = molecular target: T2, I4862A RyR2; assay: Ryanodine modification of I4862A RyR2; type: biochemical
How it was run: as §2

L4865A RyR2 [13] = molecular target: T3, L4865A RyR2; assay: Ryanodine modification of L4865A RyR2; type: biochemical
How it was run: as §2

I4867A RyR2 [14] = molecular target: T4, I4867A RyR2; assay: Ryanodine modification of I4867A RyR2; type: biochemical
How it was run: as §2

F4870A RyR2 [15] = molecular target: T5, F4870A RyR2; assay: Ryanodine modification of F4870A RyR2; type: biochemical
How it was run: as §2

[16] = 1 µM ryanodine, 60 mV, lower than WT

Chain of recombinant WT mouse RyR2 (E9Q401 whole entry): as the sequence (E9Q401 whole entry I4860A/I4861A) above, with A4860I, A4861I counted along it

CCCC[N+](CCCC)(CCCC)CCCC [TBA, tetrabutylammonium]
Kd [1]: 179 µM
koff [1]: 412 s⁻¹
rate of dissociation (koff), difference TBA vs TPeA (WT mouse RyR2): very marked difference in the rates of dissociation of TBA and TPeA is retained
level of block (WT mouse RyR2): completely occlude the RyR2 pore
koff (K^+ channels): 10 to 200 s⁻¹
pore occlusion (KcsA): fully occludes the pore of the channel

CCCCCC[N+](CCCCCC)(CCCCCC)CCCCCC [THexA, tetrahexylammonium]
Kd [1]: 2.58 µM
fold increase in affinity between TBA and THexA ([1]; EMD 41000-activated, 610 mM K+, 60 mV, THexA relative to TBA): 69.5 -fold
fold decrease in koff between TPeA and THexA ([1]; EMD 41000-activated, 610 mM K+, 60 mV, THexA relative to TPeA): 1.7 -fold

CCCCC[N+](CCCCC)(CCCCC)CCCCC [TPeA, tetrapentylammonium]
fold decrease in koff between TBA and TPeA ([1]; EMD 41000-activated, 610 mM K+, 60 mV, TPeA relative to TBA): 22 -fold
rate of dissociation (koff), difference TBA vs TPeA (WT mouse RyR2): very marked difference in the rates of dissociation of TBA and TPeA is retained
level of block (WT mouse RyR2): to a level indistinguishable from the closed state; also recorded: completely occlude the RyR2 pore
probability of block (1 − Po) vs WT (I4861A RyR2 [2]; 100 µM TPeA): reduced significantly
rate of association (kon) vs WT (I4861A RyR2 [2]; 100 µM TPeA): unaffected
rate of dissociation (koff) vs WT (I4861A RyR2 [2]; 100 µM TPeA): significantly increased rates of TPeA dissociation
residual current vs WT (I4861A RyR2 [2]; 100 µM TPeA): slightly lower than the equivalent current in the WT RyR2
affinity (Kd) vs WT (I4861A RyR2 [2]; 100 µM TPeA, in words): significant decreases in TPeA affinity
amplitude of full open state in presence of TPeA vs WT (I4861A RyR2 [2]): indistinguishable from that of the WT channel
probability of block (1 − Po) vs WT (I4862A RyR2 [3]; 100 µM TPeA): reduced significantly
rate of association (kon) vs WT (I4862A RyR2 [3]; 100 µM TPeA): unaffected
rate of dissociation (koff) vs WT (I4862A RyR2 [3]; 100 µM TPeA): significantly increased rates of TPeA dissociation, with the most dramatic effect seen in I4862A
residual current vs WT (I4862A RyR2 [3]; 100 µM TPeA): indistinguishable from that of the WT channel
affinity (Kd) vs WT (I4862A RyR2 [3]; 100 µM TPeA, in words): significant decreases in TPeA affinity
amplitude of full open state in presence of TPeA vs WT (I4862A RyR2 [3]): indistinguishable from that of the WT channel
rate of association (kon) vs WT (L4865A RyR2 [4]; 100 µM TPeA): unaffected
rate of dissociation (koff) vs WT (L4865A RyR2 [4]; 100 µM TPeA): significantly increased rates of TPeA dissociation
residual current vs WT (L4865A RyR2 [4]; 100 µM TPeA): indistinguishable from that of the WT channel
amplitude of full open state in presence of TPeA vs WT (L4865A RyR2 [4]): indistinguishable from that of the WT channel
koff vs WT (I4861A RyR2 [5]): significant increase in koff
kon vs WT (I4861A RyR2 [5]): reduced significantly
level of block (I4861A RyR2 [5]): to a level indistinguishable from the closed state
magnitude / probability of block (1 − Po) vs WT (I4861A RyR2 [5]): lower than that seen in the WT RyR channel
affinity (Kd) vs WT (I4861A RyR2 [5]; in words): significant reduction in TPeA affinity
koff vs WT (I4862A RyR2 [6]): significant increase in koff
kon vs WT (I4862A RyR2 [6]): unaffected
level of block (I4862A RyR2 [6]): to a level indistinguishable from the closed state
magnitude / probability of block (1 − Po) vs WT (I4862A RyR2 [6]): lower than that seen in the WT RyR channel
affinity (Kd) vs WT (I4862A RyR2 [6]; in words): significant reduction in TPeA affinity
koff vs WT (L4865A RyR2 [7]): significant increase in koff
kon vs WT (L4865A RyR2 [7]): unaffected
level of block (L4865A RyR2 [7]): to a level indistinguishable from the closed state
magnitude / probability of block (1 − Po) vs WT (L4865A RyR2 [7]): lower than that seen in the WT RyR channel
affinity (Kd) vs WT (L4865A RyR2 [7]; in words): significant reduction in TPeA affinity
koff vs WT (I4867A RyR2 [8]): significant increase in koff
kon vs WT (I4867A RyR2 [8]): reduced significantly
level of block (I4867A RyR2 [8]): to a level indistinguishable from the closed state
magnitude / probability of block (1 − Po) vs WT (I4867A RyR2 [8]): lower than that seen in the WT RyR channel
affinity (Kd) vs WT (I4867A RyR2 [8]; in words): significant reduction in TPeA affinity
koff vs WT (F4870A RyR2 [9]): significant increase in koff
kon vs WT (F4870A RyR2 [9]): reduced significantly
level of block (F4870A RyR2 [9]): to a level indistinguishable from the closed state
magnitude / probability of block (1 − Po) vs WT (F4870A RyR2 [9]): lower than that seen in the WT RyR channel
affinity (Kd) vs WT (F4870A RyR2 [9]; in words): significant reduction in TPeA affinity

MAAVAGLYGLGEDRQHRKKQ [ShBP]
reduction in Po (RyR2; 20 µM ShBP cytosolic, ryanodine-modified, symmetrical 610 mM KCl): no significant reduction in Po
block at high K+ activity (RyR2): ineffective

MAAVVGLYGLGEDRQHRKKQ [MHBPII]
block at high K+ activity (RyR2): ineffective

MAQVQGLYGLGEDRQHRKKQ-NH2 [LHBP]
Kd [10]: 65.9 µM

MAVVAGLYGLGEDRQHRKKQ-NH2 [MHBPI]
Kd [10]: 27.8 µM

ryanodine
amplitude of ryanodine-modified open state vs WT modified channel (I4861A RyR2 [11]; 1 µM ryanodine, 60 mV): not significantly different from that of the WT channel
Po and unitary conductance on ryanodine modification (I4861A RyR2 [11]; ryanodine): characteristic increase in Po and reduction in unitary conductance
amplitude of ryanodine-modified open state vs WT modified channel (I4862A RyR2 [12]; 1 µM ryanodine, 60 mV): not significantly different from that of the WT channel
Po and unitary conductance on ryanodine modification (I4862A RyR2 [12]; ryanodine): characteristic increase in Po and reduction in unitary conductance
reduction in conductance of ryanodine-modified state vs WT modified channel (L4865A RyR2 [13]; [16]): ~10%
Po and unitary conductance on ryanodine modification (L4865A RyR2 [13]; ryanodine): characteristic increase in Po and reduction in unitary conductance
reduction in conductance of ryanodine-modified state vs WT modified channel (I4867A RyR2 [14]; [16]): ~10%
Po and unitary conductance on ryanodine modification (I4867A RyR2 [14]; ryanodine): characteristic increase in Po and reduction in unitary conductance
reduction in conductance of ryanodine-modified state vs WT modified channel (F4870A RyR2 [15]; [16]): ~10%
Po and unitary conductance on ryanodine modification (F4870A RyR2 [15]; ryanodine): characteristic increase in Po and reduction in unitary conductance
